Legend:
[1] = molecular target: T1, Inosine-5'-monophosphate dehydrogenase (Cryptosporidium parvum, UniProt Q8T6T2); assay: Inhibition of Cryptosporidium parvum IMPDH assessed as reduction in NADH production
T1 sequence (Q8T6T2 whole entry): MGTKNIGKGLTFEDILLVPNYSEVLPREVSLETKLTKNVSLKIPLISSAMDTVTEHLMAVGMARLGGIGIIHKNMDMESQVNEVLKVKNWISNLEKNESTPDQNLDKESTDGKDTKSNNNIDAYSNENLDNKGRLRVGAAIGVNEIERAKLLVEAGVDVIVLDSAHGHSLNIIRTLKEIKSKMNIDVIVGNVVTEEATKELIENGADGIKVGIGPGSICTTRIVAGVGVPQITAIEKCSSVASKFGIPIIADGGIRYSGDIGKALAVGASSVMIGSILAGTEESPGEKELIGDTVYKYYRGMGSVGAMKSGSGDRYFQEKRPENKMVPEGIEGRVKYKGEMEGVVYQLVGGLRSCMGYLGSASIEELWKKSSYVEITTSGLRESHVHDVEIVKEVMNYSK
In short: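 Purified expressed CpIMPDH enzyme; activity followed by NADH production. IC50 taken as the average of three independent experiments unless otherwise noted.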

[2] = molecular target: Inosine-5'-monophosphate dehydrogenase 2 (Homo sapiens) (UniProt P12268); assay: Inhibition of human IMPDH2 assessed as reduction in NADH production at 5 uM
Inosine-5'-monophosphate dehydrogenase 2 (Homo sapiens), sequence (P12268 2-514 limits assumed): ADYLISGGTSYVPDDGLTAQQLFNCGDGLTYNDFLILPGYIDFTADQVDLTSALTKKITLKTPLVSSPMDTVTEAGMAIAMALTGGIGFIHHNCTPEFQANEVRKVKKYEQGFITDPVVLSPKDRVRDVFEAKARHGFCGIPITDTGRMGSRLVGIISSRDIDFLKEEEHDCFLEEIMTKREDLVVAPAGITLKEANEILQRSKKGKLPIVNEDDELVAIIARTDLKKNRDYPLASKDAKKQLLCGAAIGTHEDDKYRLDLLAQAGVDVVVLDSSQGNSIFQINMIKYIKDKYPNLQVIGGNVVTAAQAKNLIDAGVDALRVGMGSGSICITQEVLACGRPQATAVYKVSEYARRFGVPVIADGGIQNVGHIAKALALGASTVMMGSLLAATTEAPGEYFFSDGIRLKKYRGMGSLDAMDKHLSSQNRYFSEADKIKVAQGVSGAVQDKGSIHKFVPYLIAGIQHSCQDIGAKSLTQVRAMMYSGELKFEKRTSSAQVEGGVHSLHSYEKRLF

Row | SMILES | IC50 [1] | inhibition [2]
1 | O=C(Cn1ncc2c(=O)oc3ccccc3c21)Nc1ccc(F)cc1 | 460 nM | < 20%
2 | O=C(Cn1ncc2c(=O)oc3ccccc3c21)Nc1ccc2c(c1)OCCO2 | 190 nM | < 20%
3 | COc1cc(N(C)C(=O)Cn2ncc3c(=O)oc4ccccc4c32)ccc1Cl | > 5000 nM | 
4 | O=C(Cn1ncc2c(=O)oc3ccccc3c21)Nc1ccc(C(F)(F)F)cc1 | 580 nM | < 20%
5 | O=C(Cn1ncc2c(=O)oc3ccccc3c21)Nc1ccc2cc[nH]c2c1 | 120 nM | < 20%
6 | COc1cc(NC(=O)Cn2ncc3c2-c2ccccc2CC3)ccc1Cl | 100 nM | < 20%
7 | COc1cc(NC(=O)Cn2ncc3c(=O)oc4cc(C)ccc4c32)ccc1Cl | 2000 nM | 
8 | COc1cc(NC(=O)Cn2ncc3c(=O)oc4ccccc4c32)ccc1Cl | 20 nM | < 20%
9 | COc1cccc(NC(=O)Cn2ncc3c(=O)oc4ccccc4c32)c1 | 1500 nM | 
10 | O=C(Cn1ncc2c(=O)oc3ccccc3c21)Nc1ccc2ncccc2c1 | 80 nM | < 20%
11 | O=C(Cn1ncc2c(=O)oc3ccccc3c21)Nc1ccc2[nH]ccc2c1 | > 5000 nM | 
12 | O=C(Cn1ncc2c(=O)oc3ccccc3c21)Nc1ccc2[nH]cnc2c1 | 2500 nM | 
13 | O=C(Cn1ncc2c(=O)oc3ccccc3c21)Nc1ccc(Cl)cc1Cl | > 5000 nM | 
14 | O=C(Cn1ncc2c(=O)oc3ccccc3c21)Nc1cccc(Cl)c1 | > 5000 nM | 
15 | COc1ccc(NC(=O)Cn2ncc3c(=O)oc4ccccc4c32)cc1OC | 2500 nM | 
16 | COc1cc(NC(=O)Cn2ncc3c2-c2ccccc2OC3)ccc1Cl | 70 nM | < 20%
17 | O=C(Cn1ncc2c(=O)oc3ccccc3c21)Nc1ccc(Cl)c(Cl)c1 | 44 nM | < 20%
18 | O=C(Cn1ncc2c(=O)oc3ccccc3c21)Nc1ccccc1Cl | > 5000 nM | 
19 | O=C(Cn1ncc2c(=O)oc3ccccc3c21)Nc1ccc2ccccc2c1 | 67 nM | < 20%
20 | COc1cc(NC(=O)C(C)n2ncc3c(=O)oc4ccccc4c32)ccc1Cl (stereo unspecified) | 63 nM | < 20%
